ABHD5 PLIN5 PPI – inhibitors of human ABHD5-perilipin-5 interaction | Q00G26+Q8WTS1 | Split G. princeps luciferase complementation, luminescence, 4 h | inhibition, % at 4 µM | 360,000 compounds, 0.78% hits | AID 602281;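 active = inhibition above the mean inhibition across every tested compound plus 3 SD, cut at about 22% in these data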;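 also: 0% = DMSO only wells and the 100% control is not disclosed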
APOBEC3G inh – inhibitors of human APOBEC3G DNA deaminase | Q9HC16 | recombinant A3G, ssDNA deamination FAM/TAMRA fluorescence | inhibition, % at 20 µM | 330,000 compounds, 0.28% hits;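 active = inhibition of at least 40% at 20 µM, with no more than 30% in the related APOBEC3A deaminase screen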;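 also: plate controls were DMSO wells with A3G for no effect and wells lacking A3G enzyme for full effect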
APOBEC3A inh – blocks human APOBEC3A ssDNA deamination | AID 493011 | recombinant A3A, FAM/TAMRA ssDNA deamination fluorescence | 330,000 compounds, 0.41% hits | inhibition, % at 20 µM | P31941;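 active = at least 40% inhibition at 20 µM here, with at most 30% in a related deaminase screen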;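 also: plate controls were A3A with DMSO for no effect and wells lacking A3A enzyme for full effect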
HCV NS3 hel inh – blocks Hepatitis C virus NS3 helicase unwinding; inhibition, % at 10.9 µM; AID 1800; 290,000 compounds, 0.56% hits; NS3 helicase DNA unwinding, Cy5 molecular beacon fluorescence;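 active = inhibition above the mean of all tested compounds plus 3 SD, set per campaign, cut at about 35% in these data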;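 also: 0% = DMSO wells and 100% = thioflavine S control wells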
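Control set: DMSO versus 110 µM thioflavine S; Material: NS3 helicase fragment of HCV; Measured by: Cy5 fluorescence at 0 and 60 min, beacon hairpin quenching; Read-out basis: percent inhibition from t60/t0 fluorescence ratio; Times: reaction time 60 min, 25 °C; Repeats: single replicate; Compound dosing: single dose, 10.9 µM nominal final, DMSO 0.8% final.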
PRMT1 FP inh – inhibitors of human PRMT1; 370,000 compounds, 1.3% hits; Q99873; inhibition, % at 2.79 µM; recombinant PRMT1, activity-based probe fluorescence polarization;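 active = inhibition above about 21% made by adding two undisclosed values, limit read from the data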
HCV core dimer – HCV core protein dimerization inhibition. 300,000 compounds, 0.33% hits. AID 1899. TR-FRET GST/Flag-core106 dimerization, 1536-well. inhibition, % at 5 µM;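 active = inhibition above the mean of all tested compounds plus 3 SD, set per screening campaign, cut at about 45% in these data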
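Material: Tagged HCV core106 pair (GST and Flag) | Amount: GST-core106 13.5 nM, Flag-core106 17 nM | Medium: KF-containing HEPES buffer, pH 7.45, DTT, CHAPS, BSA | Reagent: Eu donor and XL665 acceptor anti-tag antibodies | Schedule: 4 h at 22.5 °C | Technique: Time-resolved FRET, ex 340 nm, em 617 and 671 nm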
PRMT1 confirm – confirmation of human PRMT1 inhibitors | inhibition, % at 2.79 µM | recombinant His-PRMT1, activity-based probe fluorescence polarization | shares compounds with PRMT1 FP inh | 3,300 compounds, 42% hits;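 active = mean inhibition across replicates above the hit cutoff derived for the earlier primary screen, cut at about 22% in these data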
The depositor's hits bear a star; . = no result given. In the library only some 2.9% were active in any assay of this set; here they are far more common.

SMILES | ABHD5 PLIN5 PPI | APOBEC3G inh | APOBEC3A inh | HCV NS3 hel inh | PRMT1 FP inh | HCV core dimer | PRMT1 confirm
CC(C)(C)C(=O)/C=C/Nc1ccccc1O | -1 | -2 | 1 | 3 | 26* | 0 | 8
Cc1ccc(CNC(=O)CN2C(=O)COc3ccc(S(=O)(=O)N4CCCCC4)cc32)o1 | 0 | -5 | -5 | 2 | 0 | -4 | .
O=C(CCNc1ccc(F)cc1)c1cc2ccccc2o1 | 0 | -4 | -8 | -18 | 49* | 2 | 42*
COc1ccc(C2c3sc(=O)[nH]c3SC3C(=O)N(c4ccccc4)C(=O)C32)cc1 (centres undefined) | -29 | -8 | 0 | 9 | 27* | -5 | 1
Cc1cccc(C(=O)Nc2c(-c3ccccc3)nc3ncccn23)c1 | . | . | . | . | 1 | . | .
O=S1(=O)CC(O)C(O)CS1 (centres undefined) | 5 | . | . | . | 81* | . | 85*
O=C(NCc1ccc(Cl)cc1)c1ccc(Cn2cc(C(F)(F)F)ccc2=O)cc1 | -15 | -6 | 0 | 1 | 72* | -6 | 64*
O=C(NN1C(=O)/C(=C/C=C/c2ccco2)SC1=S)c1ccccc1O | 12 | 87 | 96 | 34 | 42* | 70* | 32*
Cc1ccc2c(c1)-c1c(cnn1CC(=O)NCCc1ccccc1F)CO2 | . | . | . | . | -3 | . | .
CC(O)CNc1ccc(-c2n[nH]c(=O)c3ccccc23)cc1[N+](=O)[O-] (centres undefined) | 6 | -3 | 5 | 7 | -3 | 3 | .
O=C(O)c1cccc(NC(=S)N/N=C/c2ccccc2OCc2cccc(Br)c2)c1 | -8 | . | . | 24 | 0 | . | .
Cc1cccc(N2C(=O)CC(Sc3nnc(C)s3)C2=O)c1 (centres undefined) | 2 | 5 | -2 | -3 | 61* | -7 | 44*
O=C(O)C(Cc1ccccc1)N1C(=O)/C(=C/c2cccnc2)SC1=S (centres undefined) | -7 | -4 | 1 | 23 | 26* | 5 | 4
Cc1cc(NC(=O)CSCC(=O)OCC(=O)c2cccc(Br)c2)no1 | -9 | 5 | 2 | . | 27* | . | 2
O=C(O)CN1C(=O)/C(=C2\SC(=S)N(C(Cc3ccccc3)C(=O)O)C2=O)c2ccccc21 (centres undefined) | -11 | -5 | -3 | 31 | 15 | -1 | .
COc1ccc(S(=O)(=O)NNC(=O)Cc2csc(C)n2)cc1[N+](=O)[O-] | 10 | 6 | 18 | . | -2 | -4 | .
COc1ccc(-c2cc3c(=O)n(CC(=O)NCCN4CCCC4)nc(C)n3n2)cc1 | 6 | -3 | 0 | -6 | 2 | 9 | .
COc1cc(C(=O)OCC(=O)Nc2ccc(C)cc2)cc(OC)c1OC | -1 | -6 | -2 | 23 | -4 | -4 | .
O=C1C=CC(=O)N1c1ccc2ccccc2c1 | 19 | . | . | . | 70* | . | 90*
Cc1ccc(-c2cccc(NC(=O)C3C4C=CC(C4)C3C(=O)O)c2)o1 (centres undefined) | 3 | -1 | -3 | -5 | 54* | 0 | -2
CCN1CCCC1CNC(=O)Cn1nc(C)n2c(cc3cc(F)ccc32)c1=O (centres undefined) | 5 | -5 | -2 | 3 | 33* | 1 | 2
CN(C)c1ccc2nc3ccc(=O)cc-3sc2c1 | -9 | . | . | . | 60* | . | 35*
O=c1[nH]c2c(s1)C=Nc1ccccc1N2 | -19 | -5 | 1 | 1 | 69* | -109 | 85*
O=c1oc2cc(O)ccc2s1 | -16 | -4 | -1 | . | 86* | 0 | 33*

High-throughput results deposited in PubChem by several laboratories.
